Laboratory results reported in ChEMBL document CHEMBL3352170, “Sulfonamides as multifunctional agents for Alzheimer's disease” (Bioorg Med Chem Lett, 2015).
Activity calls are given as the source filed them. The rule behind the calls is not given here.

Columns and labels:
[1] = target: T1, Cholinesterase (Homo sapiens, UniProt P06276); assay: Inhibition of BuChE (unknown origin) assessed as reduction in S-butyrylthiocholine chloride hydrolysis at 10 uM after 15 mins by Ellman method
How it was run: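 Single-concentration screen of the commercial and synthetic sulfonamides. Read-out is percent inhibition of BuChE activity. Galanthamine serves as the reference standard.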

[2] = target: Amyloid-beta precursor protein (Homo sapiens) (UniProt P05067); assay: Inhibition of Amyloid beta (1 to 40) (unknown origin) fibril formation at Abeta:compound ratio of 1:10 after 4 days by Thioflavin-T fluorescence assay
How it was run: (§1)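 Aβ fibrillogenesis was measured by quantitative Thioflavin-T fluorescence with Aβ at 100 µM and Aβ:inhibitor at 1:10, or 1:1 for one compound. Signal was normalized to the fluorescence of the inhibitor-free control.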

[3] = target: Amyloid-beta precursor protein (Homo sapiens) (UniProt P05067); assay: Stimulation of Amyloid beta (1 to 42) (unknown origin) oligomer assembly at Abeta:compound ratio of 0.0002 after 30 mins by single-site ELISA assay
How it was run: (§2)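 Oligomer formation was read in a single-site streptavidin-based assay using biotinyl-Aβ(1–42) at 0.01 µM. Aβ/inhibitor ratio was 0.0002, with 30 min incubation.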

[4] = Antioxidant activity assessed as DPPH radical scavenging activity at 10 uM after 30 mins; format: physicochemical; conditions: 0.5 h
[5] = target: Amyloid-beta precursor protein (Homo sapiens) (UniProt P05067); assay: Stimulation of Amyloid beta (1 to 40) (unknown origin) fibril formation at Abeta:compound ratio of 1:10 after 4 days by Thioflavin-T fluorescence assay; how it was run: as §1
[6] = target: Amyloid-beta precursor protein (Homo sapiens) (UniProt P05067); assay: Inhibition of Amyloid beta (1 to 42) (unknown origin) oligomer assembly at Abeta:compound ratio of 0.0002 after 30 mins by single-site ELISA assay; how it was run: as §2
[7] = target: T1, Cholinesterase; assay: Inhibition of BuChE (unknown origin) assessed as reduction in S-butyrylthiocholine chloride hydrolysis after 15 mins by Ellman method
[8] = target: Acetylcholinesterase (Homo sapiens, UniProt P22303); assay: Inhibition of AChE (unknown origin) assessed as reduction in acetylthiocholine iodide hydrolysis after 15 mins by Ellman method
[9] = target: Amyloid-beta precursor protein (Homo sapiens) (UniProt P05067); assay: Inhibition of Amyloid beta (1 to 40) (unknown origin) fibril formation at Abeta:compound ratio of 1:1 after 4 days by Thioflavin-T fluorescence assay; conditions: concentration not given here; how it was run: as §1
[10] = target: Amyloid-beta precursor protein (Homo sapiens) (UniProt P05067); assay: Inhibition of Amyloid beta (1 to 40) (unknown origin) fibril formation at Abeta:compound ratio of 1:10 after 4 days by atomic force microscopy
How it was run: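 Aβ(1–40) was incubated for 4 days with or without inhibitor, at 100 µM Aβ and Aβ:inhibitor 1:10. Fibril morphology was imaged by atomic force microscopy against a solvent-treated control.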

T1 sequence (P06276 whole entry): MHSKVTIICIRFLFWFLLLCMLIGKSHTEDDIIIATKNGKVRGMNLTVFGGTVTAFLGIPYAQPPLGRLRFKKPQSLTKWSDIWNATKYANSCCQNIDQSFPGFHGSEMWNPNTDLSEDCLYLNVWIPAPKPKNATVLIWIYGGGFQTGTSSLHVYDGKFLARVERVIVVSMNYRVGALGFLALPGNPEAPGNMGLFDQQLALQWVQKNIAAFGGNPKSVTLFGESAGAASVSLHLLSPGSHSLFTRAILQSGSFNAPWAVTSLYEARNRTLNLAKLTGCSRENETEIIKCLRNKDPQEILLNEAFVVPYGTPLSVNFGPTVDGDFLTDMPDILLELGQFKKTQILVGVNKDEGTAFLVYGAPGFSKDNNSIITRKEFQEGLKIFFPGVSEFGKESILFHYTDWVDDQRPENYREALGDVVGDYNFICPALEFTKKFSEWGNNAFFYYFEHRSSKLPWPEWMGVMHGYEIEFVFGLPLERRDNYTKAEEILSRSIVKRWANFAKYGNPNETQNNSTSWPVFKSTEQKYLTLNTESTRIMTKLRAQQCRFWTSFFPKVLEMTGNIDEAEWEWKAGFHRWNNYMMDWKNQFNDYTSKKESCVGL
Amyloid-beta precursor protein (Homo sapiens), sequence (P05067 whole entry): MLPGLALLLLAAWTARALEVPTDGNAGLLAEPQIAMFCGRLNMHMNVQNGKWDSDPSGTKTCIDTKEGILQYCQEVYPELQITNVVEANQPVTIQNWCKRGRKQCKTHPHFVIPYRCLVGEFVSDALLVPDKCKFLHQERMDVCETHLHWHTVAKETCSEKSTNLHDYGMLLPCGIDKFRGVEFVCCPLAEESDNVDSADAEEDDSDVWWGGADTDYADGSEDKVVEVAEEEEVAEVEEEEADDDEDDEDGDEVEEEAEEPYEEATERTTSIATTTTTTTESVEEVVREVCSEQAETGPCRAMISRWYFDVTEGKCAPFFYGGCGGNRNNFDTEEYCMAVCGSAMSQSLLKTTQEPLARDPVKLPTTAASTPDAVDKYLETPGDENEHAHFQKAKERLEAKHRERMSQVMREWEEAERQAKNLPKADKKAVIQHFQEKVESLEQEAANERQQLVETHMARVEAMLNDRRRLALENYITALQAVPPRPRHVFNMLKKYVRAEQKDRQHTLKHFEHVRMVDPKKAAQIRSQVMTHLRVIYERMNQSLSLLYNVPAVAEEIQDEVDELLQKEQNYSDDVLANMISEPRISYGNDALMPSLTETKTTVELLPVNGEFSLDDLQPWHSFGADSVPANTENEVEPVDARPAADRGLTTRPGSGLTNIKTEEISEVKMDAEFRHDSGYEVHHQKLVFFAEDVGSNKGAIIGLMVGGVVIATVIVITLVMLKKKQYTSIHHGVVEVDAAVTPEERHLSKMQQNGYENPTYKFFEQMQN
Acetylcholinesterase, sequence (P22303 whole entry): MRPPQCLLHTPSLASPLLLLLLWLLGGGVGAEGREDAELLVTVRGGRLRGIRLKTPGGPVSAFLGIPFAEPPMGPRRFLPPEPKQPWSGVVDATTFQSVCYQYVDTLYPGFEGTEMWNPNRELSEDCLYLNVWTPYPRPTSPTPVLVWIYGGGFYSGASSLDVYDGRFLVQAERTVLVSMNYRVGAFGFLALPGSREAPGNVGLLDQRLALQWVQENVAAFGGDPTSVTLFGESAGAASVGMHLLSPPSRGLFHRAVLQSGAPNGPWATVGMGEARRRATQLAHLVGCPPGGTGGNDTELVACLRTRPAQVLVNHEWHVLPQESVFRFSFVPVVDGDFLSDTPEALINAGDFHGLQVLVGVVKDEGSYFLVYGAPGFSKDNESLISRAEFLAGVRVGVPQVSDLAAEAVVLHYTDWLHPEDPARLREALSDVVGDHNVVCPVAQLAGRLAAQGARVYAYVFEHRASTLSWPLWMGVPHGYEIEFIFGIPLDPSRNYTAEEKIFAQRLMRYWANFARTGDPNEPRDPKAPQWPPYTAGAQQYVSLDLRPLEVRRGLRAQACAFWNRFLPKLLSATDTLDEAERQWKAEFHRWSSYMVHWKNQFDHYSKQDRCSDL

SMILES | inhibition [1] [%] | Activity [3] | inhibition [2] | Activity [5] | inhibition [6] | also measured
O=S(=O)(CCCN1CCC(Cc2ccccc2)CC1)NCCNc1cccc2ccccc12 | > 40 | Active |  |  |  | inhibition ([2]; concentration not given here): 60%
Oc1ccc(/C=C/c2cc(O)cc(O)c2)cc1 [RESVERATROL] |  |  |  |  |  | Activity [4]: Active
O=S(=O)(CCCN1CCN(c2ncccn2)CC1)NCCNc1cccc2ccccc12 |  | Active | Active |  |  | 
Cl.O=S(=O)(CCCN(CCO)CCO)NCCNc1cccc2ccccc12 |  | Active | Active |  |  | Activity [4]: Active
O=S(=O)(CCCN1CCC(O)CC1)NCCNc1cccc2ccccc12 |  | Active |  |  |  | inhibition ([2]; concentration not given here): 64%
O=C1c2ccccc2S(=O)(=O)N1CCCN(CCO)CCO |  |  |  | Active | < 54% | 
O=C(CCC(=O)NCCNc1cccc2ccccc12)NCCNc1cccc2ccccc12 |  |  | Active |  | 50% | 
CCN(CC)CCN1C(=O)c2ccccc2S1(=O)=O |  |  |  | Active | < 54% | 
O=S(=O)(CCCN1CCN(Cc2ccccc2)CC1)NCCNc1cccc2ccccc12 | 90 | Active |  |  |  | IC50 [7]: 2000 nM; Activity [4]: Active; inhibition ([2]; concentration not given here): 43%; IC50 [8]: 160 nM
O=C1c2ccccc2S(=O)(=O)N1CCCN1CCC(O)CC1 |  |  |  | Active | < 54% | 
CC(C(O)c1ccccc1)N(C)CCCS(=O)(=O)NCCNc1cccc2ccccc12.Cl (centres undefined) | > 40 | Active | Active |  |  | Activity [4]: Active
O=S(=O)(CCCN1CCN(c2ccccc2)CC1)NCCNc1cccc2ccccc12 | > 40 | Active | Active |  |  | 
O=C1c2ccccc2S(=O)(=O)N1CCCN1CCN(Cc2ccccc2)CC1 |  |  |  | Active | inactive | 
O=C1NS(=O)(=O)c2ccccc21 [SACCHARIN] | 73 |  |  | Active | < 54% | IC50 [7]: 3600 nM
Cc1ccccc1S(N)(=O)=O |  |  |  | Active | < 54% | 
NS(=O)(=O)c1ccccc1Br |  |  |  | Active | < 54% | 
O=S(=O)(CCCCl)NCCNc1cccc2ccccc12 |  | Active | Active |  |  | 
O=S(=O)(CCCNCCNc1cccc2ccccc12)NCCNc1cccc2ccccc12 | 99 | Active |  |  |  | IC50 [7]: 930 nM; inhibition [9]: 45%
CC(NCCCS(=O)(=O)NCCNc1cccc2ccccc12)c1ccccc1 (centres undefined) | > 40 | Active | Active |  |  | 
O=C(NCCCCNC(=O)c1ccc2ccccc2c1)c1ccc2ccccc2c1 |  |  | Active |  | 99% | 
O=C1c2ccccc2S(=O)(=O)N1CCO |  |  |  | Active | < 54% | 
COc1ccc(S(N)(=O)=O)cc1 |  |  |  | Active | < 54% | 
CCN(CC)CCCN1C(=O)c2ccccc2S1(=O)=O |  |  |  | Active | < 54% | 
O=S(=O)(CCCN1CCOCC1)NCCNc1cccc2ccccc12 |  | Active | Active |  |  | 
NS(=O)(=O)c1ccc([N+](=O)[O-])cc1 |  |  |  | Active | < 54% | 
O=S(=O)(CCCN1CCN(c2ccccn2)CC1)NCCNc1cccc2ccccc12 | > 40 | Active | Active |  |  | 
O=S(=O)(CCCN1CCC(c2ccccc2)CC1)NCCNc1cccc2ccccc12 | 58 | Active |  |  |  | IC50 [7]: 5080 nM; inhibition ([2]; concentration not given here): 87%; inhibition [10]: Active
O=S(=O)(CCCNCCc1c[nH]c2ccccc12)NCCNc1cccc2ccccc12 | > 80 | Active | Active |  |  | 
